Measurements taken from paper PMC12800764 (ESMO Open, 2025).
Entries after “also recorded” stand apart in the source; their conditions may differ.

How the values were obtained:
[1] = tested on: patients with advanced, unresectable, or recurrent solid tumors; test: Safety assessments; type: in vivo, human
Method in brief: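 Safety covered all AEs of any grade, including DLTs and serious AEs, graded by NCI CTCAE v5.0. Hematology, chemistry and urinalysis were sampled before dosing at scheduled visits. Oral test compound was given b.i.d. in 28-day cycles (10-160 mg dose-escalation; 100 or 120 mg expansion). The analysis set was all patients receiving ≥1 dose.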

[2] = Plasma pharmacokinetics of E7386, noncompartmental analysis, Study 103; type: in vivo, human; conditions: 10-160 mg b.i.d.
[3] = tested on: patients with advanced, unresectable, or recurrent solid tumors; test: Dose-limiting toxicity evaluation; type: in vivo, human
Method in brief: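 A 3 + 3 escalation started at 10 mg b.i.d. oral, given continuously in 28-day cycles; 10, 15 and 20 mg were predefined. Above 20 mg, steps were 100%, 40%-60% or 25%-39% depending on treatment-related grade 2 or ≥3 toxicity. DLTs were drug-related AEs in cycle 1 (28 days), graded by CTCAE v5.0. Patients dosed as planned in C1, or having a DLT, formed the analysis set.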

[4] = tested on: patients with advanced, unresectable, or recurrent solid tumors; test: Bone assessments; type: in vivo, human
Method in brief: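 Both parts used DXA bone density at screening, C2D1 and every 12 weeks (±7 days) from C1D1. Fasting serum β-CTX was measured at screening, C2D1, C3D1, then every 8 weeks and at end of treatment. Dose-escalation added β-CTX at C1D15; expansion added DXA (C2D1 ±7 days) at end of treatment and when clinically indicated. Osteoporosis (T-score < −2.5) and untreated bone metastasis excluded patients.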

[5] = tested on: advanced, unresectable, or recurrent solid tumors; test: Antitumor activity by investigators, RECIST v1.1, Study 103; type: in vivo, human
Method in brief: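 Investigators assessed tumors by CT/MRI every 8 weeks, at end of treatment and when clinically indicated, using the screening modality and settings, per RECIST v1.1. Endpoints were objective response (CR/PR), disease control (CR/PR/SD) and clinical benefit (CR, PR, or SD lasting ≥23 weeks). All patients receiving ≥1 dose of oral test compound (b.i.d., 28-day cycles) were analysed.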

bone formation = conditions: rats; 7-day repeated-dose toxicity study; ref Data on file; cited from earlier work
Apc^Min/+ mice = conditions: cited from earlier work
ECC10 xenograft = conditions: human gastric cancer cell line (ECC10) xenograft model; cited from earlier work
[6] = tested on: activating transcription factor 4 pathway; conditions: preclinical models of HCC; cited from earlier work
advanced solid tumors = conditions: 0 of 25; cited from earlier work
desmoid tumors = conditions: patients with desmoid tumors; cited from earlier work
endometrial cancer = conditions: cited from earlier work

C=CCN1CC(=O)N2[C@@H](Cc3ccc(O)cc3F)C(=O)N(Cc3cccc(N4CC(N5CCN(CC)CC5)C4)n3)C[C@@H]2N1C(=O)NCc1ccccc1 [E7386]
Deaths due to TEAEs ([1]; both parts): No patients died due to TEAEs | Nausea (TEAE) frequency ([1]; dose-escalation part): 83.3% | Patients with grade ≥3 TEAEs ([1]; dose-escalation part): 15 patients | Patients with grade ≥3 anemia ([1]; dose-escalation part): four | Vomiting (TEAE) frequency ([1]; dose-escalation part): 61.1% | TEAEs leading to dose interruption ([1]; dose-escalation part, 13 patients): 36.1% | Patients with TEAEs ([1]; dose-escalation part, 35 of 36 patients): 97.2% | TEAEs leading to dose reduction ([1]; dose-escalation part, one patient (decreased appetite)): 2.8% | TEAEs leading to study-drug discontinuation ([1]; dose-escalation part, two patients, not considered related to treatment): 5.6% | Nausea (TEAE) frequency ([1]; expansion part): 84.2% | Patients with grade ≥3 TEAEs ([1]; expansion part): 10 patients | Patients with grade ≥3 anemia ([1]; expansion part): two | Patients with grade ≥3 hyponatremia ([1]; expansion part): two | Patients with grade ≥3 nausea ([1]; expansion part): one | TEAEs leading to study-drug discontinuation ([1]; expansion part): No patient in the expansion part discontinued the study drug due to TEAEs | Vomiting (TEAE) frequency ([1]; expansion part): 73.7% | TEAEs leading to dose interruption ([1]; expansion part, 5 patients): 26.3% | Patients with TEAEs ([1]; expansion part, 18 of 19 patients): 94.7% | TEAEs leading to dose reduction ([1]; expansion part, four patients): 21.1% | E7386 exposure versus dose ([2]; single and repeat dose, large inter-subject variability): generally increased with dose | Time at which maximum plasma concentration was reached ([2]; after oral administration on C1D1): 0.5 to 2.0 h | Geometric mean accumulation ratios for AUC ([2]; for each dose): 1.12-3.81 | Geometric mean accumulation ratios for Cmax ([2]; for each dose): 0.65-3.97 | Patients with dose-limiting toxicities (grade 3 decreased appetite) ([3]; 160 mg b.i.d. cohort, cycle 1, dose-escalation): two | Dose-limiting toxicities ([3]; 10-120 mg b.i.d. cohorts, dose-escalation): no DLTs were observed | Recommended dose of E7386 monotherapy ([3]; oral, 28-day cycles): 120 mg b.i.d. | Patients with T-score < −2.5 as per DXA scan during the study ([4]; 1 of 55 patients, spine: −2.4 at screening to −2.6 on C2D1): 1.8% | Patients with asymptomatic, post-baseline elevations in β-CTX >1000 pg/ml ([4]; 7 of 55 patients): 12.7% | Bone fractures ([4]; either part of the study): No bone fractures were reported; also recorded: no bone fracture was observed | Patients achieving partial response (PR) ([5]; dose-escalation part, SBC at 15 mg b.i.d. and desmoid tumor at 80 mg b.i.d.): two | Partial responses ([5]; expansion part): No PRs were observed | Treatment duration with durable SD ([5]; expansion part, patient with CRC (APC/KRAS/TP53 mutations), 100 mg b.i.d., no tumor size reduction): ~7 months | Treatment duration with durable SD ([5]; expansion part, patient with HCC, 120 mg b.i.d., with tumor size reduction): ~7 months | Antitumor activity in patients with CRC ([5]; irrespective of APC mutation status): did not indicate antitumor activity | Treatment period of responder (PR) ([5]; patient with desmoid tumor, 80 mg b.i.d. cohort, ongoing at data cut-off): > 3.5 years | Treatment duration with durable SD ([5]; patient with solid pseudopapillary neoplasm of the pancreas, 30 mg b.i.d. cohort): > 2.5 years | Doses at which effects on bone formation were observed (bone formation): ≥ 60 mg/kg | Polyp formation in the intestine (Apc^Min/+ mice): suppressed polyp formation | Tumor growth (ECC10 xenograft): inhibited tumor growth | Effect on activating transcription factor 4 pathway [6]: up-regulate the activating transcription factor 4 pathway

Cc1c(-c2ccnc(C(F)(F)F)c2)ncn1CC(=O)Nc1ccc(-c2cnccn2)cn1 [RXC004]
Objective response rate (ORR) (advanced solid tumors): 0%

C[C@@H]1C[C@H](C)CN(S(=O)(=O)c2ccc3c(c2)C(=NO)c2cc(S(=O)(=O)N4C[C@H](C)C[C@H](C)C4)ccc2C3=NO)C1 [tegavivint]
Nausea incidence (desmoid tumors): 33%

B1: DKN-01: a DKK-1 antibody targeting the Wnt signaling pathway (antibody, chains of the INN, looked up, V domains shown)
VH: EVQLVESGGGLVQPGGSLRLSCAASGFTFSSYTMSWVRQAPGKGLEWVATISGGGFGTYYPDSVKGRFTISRDNAKNSLYLQMNSLRAEDTAVYYCARPGYNNYYFDIWGQGTTVTVSS
VL: EIVLTQSPATLSLSPGERATLSCHASDSISNSLHWYQQKPGQAPRLLIYYARQSIQGIPARFSGSGSGTDFTLTISSLEPEDFAVYYCQQSESWPLHFGGGTKVEIK
TEAE nausea incidence (endometrial cancer): 48.3% | TEAE vomiting incidence (endometrial cancer): 24.1% | Objective response rate (ORR) (endometrial cancer; endometrial cancer, 2 of 26): 7.7%
